The compounds below were run against T1, Caspase-1 (Homo sapiens) (UniProt P29466) (assay: Inhibition of ICE in human PBMC).
T1 sequence (whole entry): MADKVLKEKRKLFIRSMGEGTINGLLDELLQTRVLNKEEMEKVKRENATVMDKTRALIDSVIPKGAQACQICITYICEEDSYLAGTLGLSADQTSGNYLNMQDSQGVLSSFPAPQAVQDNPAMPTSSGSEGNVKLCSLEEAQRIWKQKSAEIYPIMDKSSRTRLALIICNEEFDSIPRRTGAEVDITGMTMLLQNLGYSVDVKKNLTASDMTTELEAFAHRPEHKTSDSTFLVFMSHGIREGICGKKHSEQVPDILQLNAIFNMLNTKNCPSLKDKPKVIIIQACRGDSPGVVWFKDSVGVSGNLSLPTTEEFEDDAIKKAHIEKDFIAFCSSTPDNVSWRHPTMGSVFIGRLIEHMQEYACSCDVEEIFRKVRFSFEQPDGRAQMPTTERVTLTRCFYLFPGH
Procedure, shortened: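 Human PBMC isolated from heparinized blood over Ficoll, washed three times in PBS, then held in RPMI 1640 with glutamine, penicillin, streptomycin and 2% human AB serum at 10^6 cells per well. Cells were stimulated overnight with LPS 10 ng/mL with or without inhibitor. Mature IL-1b in the medium was measured by ELISA. IC50 is the concentration reducing IL-1b by 50%.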

| SMILES | IC50 [µM] |
| --- | --- |
| COC(=O)C[C@H]1CCC[C@H]2CC(=O)N(OCC(=O)[C@H](CC(=O)O)NC(=O)[C@H](C)NC(=O)[C@@H](NC(=O)OCc3ccccc3)C(C)C)[C@@H]12 | 4.8 |
| CC(=O)N[C@@H](Cc1ccc(O)cc1)C(=O)N[C@H](C(=O)N[C@@H](C)C(=O)N[C@@H](CC(=O)O)C(=O)CCCCCc1ccccc1)C(C)C | 0.9 |
| CC(C)[C@H](NC(=O)OCc1ccccc1)C(=O)N[C@@H](C)C(=O)N[C@@H](CC(=O)O)C(=O)COC(=O)C(Cc1ccccc1)Cc1ccccc1 | 1.4 |
| CC(C)[C@H](NC(=O)OCc1ccccc1)C(=O)N[C@@H](C)C(=O)N[C@@H](CC(=O)O)C(=O)CCCCCc1ccccc1 | 4.9 |
| CC(C)[C@H](NC(=O)OCc1ccccc1)C(=O)N[C@@H](C)C(=O)N[C@@H](CC(=O)O)C(=O)CON1C(=O)C[C@@H]2CCCC[C@@H]21 | 2.4 |
| CC(C)[C@H](NC(=O)OCc1ccccc1)C(=O)N[C@@H](C)C(=O)N[C@@H](CC(=O)O)C(=O)CON1C(=O)Cc2ccccc21 | 3 |
| CC(C)[C@H](NC(=O)OCc1ccccc1)C(=O)N[C@@H](C)C(=O)N[C@@H](CC(=O)O)C(=O)COC(=O)CC(c1ccccc1)c1ccccc1 | 4.3 |
| CC(C)[C@H](NC(=O)OCc1ccccc1)C(=O)N[C@@H](C)C(=O)N[C@@H](CC(=O)O)C(=O)COC(=O)Cc1cccc2ccccc12 | 0.6 |

Each compound was assayed against T2, Caspase-1 (Homo sapiens, UniProt P29466) (assay: Inhibition of ICE).
T2 sequence (P29466 whole entry): T1 sequence (whole entry)
Procedure, shortened: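 Recombinant ICE; inhibition followed by fluorescence. Ki reported as the geometric mean of two or more experiments.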

| SMILES | Ki [µM] | IC50 [µM] |
| --- | --- | --- |
| O=C(O)C[C@H](NC(=O)OCc1ccccc1)C(=O)COC(=O)CCc1ccc2ccccc2c1 | 6 | – |
| O=C(O)C[C@H](NC(=O)OCc1ccccc1)C(=O)CONC(=O)Cc1cccc2ccccc12 | 84 | – |
| CC(C(=O)OCC(=O)[C@H](CC(=O)O)NC(=O)OCc1ccccc1)c1cccc2ccccc12 (stereo partly specified) | 1 | – |
| O=C(O)C[C@H](NC(=O)OCc1ccccc1)C(=O)COC(=O)CCCc1ccccc1 | 16 | – |
| COC(=O)C[C@H]1CCC[C@H]2CC(=O)N(OCC(=O)[C@H](CC(=O)O)NC(=O)OCc3ccccc3)[C@@H]12 | 15 | – |
| O=C(O)C[C@H](NC(=O)OCc1ccccc1)C(=O)CONC(=O)CCc1ccccc1 | 27.5 | – |
| O=C(O)C[C@H](NC(=O)OCc1ccccc1)C(=O)COC(=O)CC(c1ccccc1)c1ccccn1 (stereo partly specified) | 1.1 | – |
| Cc1cccc2cccc(CC(=O)OCC(=O)[C@H](CC(=O)O)NC(=O)OCc3ccccc3)c12 | 8.5 | – |
| O=C(O)C[C@H](NC(=O)OCc1ccccc1)C(=O)COC(=O)Cc1coc2ccccc12 | 0.8 | – |
| O=C(O)C[C@H](NC(=O)OCc1ccccc1)C(=O)COC(=O)COc1cccc2ccccc12 | 1 | – |
| O=C(O)C[C@H](NC(=O)OCc1ccccc1)C(=O)CON1C(=O)C[C@@H]2CCCC[C@H]21 | 17.5 | – |
| O=C(O)C[C@H](NC(=O)OCc1ccccc1)C(=O)COC(=O)Cc1cccc2scnc12 | 2.6 | – |
| COC(=O)C[C@H]1CCC[C@H]2CC(=O)N(OCC(=O)[C@H](CC(=O)O)NC(=O)[C@H](C)NC(=O)[C@@H](NC(=O)OCc3ccccc3)C(C)C)[C@@H]12 | 0.007 | 0.026 |
| CC(=O)N[C@@H](Cc1ccc(O)cc1)C(=O)N[C@H](C(=O)N[C@@H](C)C(=O)N[C@@H](CC(=O)O)C(=O)CCCCCc1ccccc1)C(C)C | – | 0.078 |
| O=C(O)C[C@H](NC(=O)OCc1ccccc1)C(=O)CON1C(=O)C[C@@H]2CCCC[C@@H]21 | 9.2 | – |
| O=C(O)C[C@H](NC(=O)OCc1ccccc1)C(=O)COC(=O)Cc1c[nH]c2ccccc12 | 0.6 | – |
| Cc1ccc2ccccc2c1CC(=O)OCC(=O)[C@H](CC(=O)O)NC(=O)OCc1ccccc1 | 4.4 | – |
| CC(C)[C@H](NC(=O)OCc1ccccc1)C(=O)N[C@@H](C)C(=O)N[C@@H](CC(=O)O)C(=O)COC(=O)C(Cc1ccccc1)Cc1ccccc1 | 0.002 | 0.003 |
| O=C(O)C[C@H](NC(=O)OCc1ccccc1)C(=O)COC(=O)CCc1ccccc1 | 4.5 | – |
| CC(C)[C@H](NC(=O)OCc1ccccc1)C(=O)N[C@@H](C)C(=O)N[C@@H](CC(=O)O)C(=O)CCCCCc1ccccc1 | 0.134 | 0.976 |
| Cc1ccc(CC(=O)OCC(=O)[C@H](CC(=O)O)NC(=O)OCc2ccccc2)c2ccccc12 | 1.3 | – |

| SMILES | Ki [µM] | IC50 [µM] |
| --- | --- | --- |
| O=C(O)C[C@H](NC(=O)OCc1ccccc1)C(=O)COC(=O)Cc1ccccc1 | 8.3 | – |
| O=C(O)C[C@H](NC(=O)OCc1ccccc1)C(=O)CON1Cc2ccccc2C1=O | 14 | – |
| CC(C)[C@H](NC(=O)OCc1ccccc1)C(=O)N[C@@H](C)C(=O)N[C@@H](CC(=O)O)C(=O)CON1C(=O)C[C@@H]2CCCC[C@@H]21 | 0.001 | 0.003 |
| CC(C)[C@H](NC(=O)OCc1ccccc1)C(=O)N[C@@H](C)C(=O)N[C@@H](CC(=O)O)C(=O)CON1C(=O)Cc2ccccc21 | 0.002 | 0.003 |
| O=C(O)C[C@H](NC(=O)OCc1ccccc1)C(=O)COC(=O)CNc1ccccc1 | 5.6 | – |
| O=C(O)C[C@H](NC(=O)OCc1ccccc1)C(=O)COC(=O)Cc1cccc2ccccc12 | 0.5 | – |
| O=C(O)C[C@H](NC(=O)OCc1ccccc1)C(=O)CONC(=O)c1ccccc1 | 21 | – |
| O=C(O)C[C@H](NC(=O)OCc1ccccc1)C(=O)CON1C(=O)Cc2ccccc21 | 6.77 | – |
| O=C(O)C[C@H](NC(=O)OCc1ccccc1)C(=O)COCCCCCc1ccccc1 | 119 | – |
| O=C(O)C[C@H](NC(=O)OCc1ccccc1)C(=O)COC(=O)Cc1ccc2ccccc2c1 | 1.3 | – |
| O=C(O)C[C@H](NC(=O)OCc1ccccc1)C(=O)CONC(=O)Cc1ccccc1 | 66.5 | – |
| Cc1cccc2c(CC(=O)OCC(=O)[C@H](CC(=O)O)NC(=O)OCc3ccccc3)cccc12 | 2 | – |
| CC(C)[C@H](NC(=O)OCc1ccccc1)C(=O)N[C@@H](C)C(=O)N[C@@H](CC(=O)O)C(=O)COC(=O)CC(c1ccccc1)c1ccccc1 | 0.001 | 0.005 |
| O=C(O)C[C@H](NC(=O)OCc1ccccc1)C(=O)CONC(=O)CCc1cccc2ccccc12 | 298 | – |
| O=C(O)C[C@H](NC(=O)OCc1ccccc1)C(=O)COC(=O)COc1ccccc1 | 1.7 | – |
| O=C(O)C[C@H](NC(=O)OCc1ccccc1)C(=O)COC(=O)Cc1csc2ccccc12 | 1.2 | – |
| O=C(O)C[C@H](NC(=O)OCc1ccccc1)C(=O)COC(=O)CSc1ccccc1 | 1.1 | – |
| O=C(O)C[C@H](NC(=O)OCc1ccccc1)C(=O)CON1C(=O)C2C3C=CC(O3)C2C1=O (stereo partly specified) | 1.5 | – |
| CC(C)[C@H](NC(=O)OCc1ccccc1)C(=O)N[C@@H](C)C(=O)N[C@@H](CC(=O)O)C(=O)COC(=O)Cc1cccc2ccccc12 | 0.003 | 0.002 |
| O=C(O)C[C@H](NC(=O)OCc1ccccc1)C(=O)COC(=O)CC(c1ccccc1)c1ccccc1 | 0.8 | – |
